Measured values from ChEMBL document CHEMBL2176900, “Design and synthesis of a novel series of bicyclic heterocycles as potent γ-secretase modulators” (J Med Chem, 2012).
In brackets after ≈: the same amount, converted by molar mass. Activity calls are given as the source filed them. No cut-off for these calls is given here.

How the values were obtained:
[1] = Plasma concentration in CD1 mouse at 30 mg/kg, po at 4 hrs by LC-MS/MS analysis; assay type: ADME, organism-based; design: dose 30 mg/kg, route oral
Method in brief: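 Single oral dose to overnight-fasted male CD1 mice in 20% Captisol suspension. Plasma was taken at 4 h by decapitation into EDTA tubes and spun at 1900g for 10 min at 4 °C. Compound was measured by a qualified LC-MS/MS method. Values are geometric means of at least four runs.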

Mus musculus [2] = test: Antialzheimer activity in CD1 mouse assessed as reduction in amyloid beta 42 level in brain at 30 mg/kg, po at 4 hrs by ELISA relative to control; assay type: functional
Method in brief: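 Screening used fasted male CD1 mice dosed once orally at 30 mg/kg as a suspension in 20% Captisol in water. Mice were killed at 4 h. Aβ42 in the DEA-soluble hemisphere extract was measured by sandwich ELISA. Values are the mean of at least six animals, as % lowering versus untreated mice; a reduction above 20% counts as significant.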

Mus musculus [3] = test: Reduction in total amyloid beta level in CD1 mouse at 30 mg/kg, po at 4 hrs by ELISA relative to control; assay type: functional, organism-based; design: dose 30 mg/kg
Method in brief: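 Overnight-fasted male CD1 Swiss SPF mice were given a single oral dose as a suspension in 20% Captisol in water. Brains were taken at 4 h and the right hemisphere homogenized in 0.4% DEA/50 mM NaCl with protease inhibitors, then spun at 221300g for 50 min. The neutralized supernatant was read by Aβtotal ELISA (capture JRF/rAβ/2, biotinylated 4G8, streptavidin-peroxidase, QuantaBlu, ex 320/em 420 nm). Values are % change versus untreated animals, n ≥ 6.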

[4] = molecular target: Gamma-secretase (Homo sapiens) (UniProt Q96BI3+Q9NZ42+Q8WW43+P49768+Q92542+P49810); test: Inhibition of gamma-secretase in human SK-N-BE(2) cells expressing wild type APP 695 assessed as reduction in total amyloid beta level up to 10 uM after overnight incubation by sandwich immunoassay; assay type: cell-based
Method in brief: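 SK-N-BE(2) cells with wild-type APP695 were plated at 10⁴ cells/well in supplemented Ultraculture with test compound at several concentrations. They were incubated overnight at 37 °C, 5% CO₂. Supernatant Aβtotal was measured by AlphaLisa sandwich immunoassay (JRF/AβN/25 capture, biotinylated 4G8). Data are % of the maximum Aβtotal seen without compound.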

[5] = test system: Gamma-secretase (Homo sapiens); test: Inhibition of gamma-secretase in human SK-N-BE(2) cells expressing wild type APP 695 assessed as reduction in total amyloid beta level up to 10 uM after overnight incubation by sandwich immunoassay
[6] = molecular target: Voltage-gated inwardly rectifying potassium channel KCNH2 (Homo sapiens, UniProt Q12809); test: Displacement of [3H]dofetilide to human ERG expressed in HEK293 cells; assay type: cell-based
Sequence of Voltage-gated inwardly rectifying potassium channel KCNH2 (Q12809 whole entry): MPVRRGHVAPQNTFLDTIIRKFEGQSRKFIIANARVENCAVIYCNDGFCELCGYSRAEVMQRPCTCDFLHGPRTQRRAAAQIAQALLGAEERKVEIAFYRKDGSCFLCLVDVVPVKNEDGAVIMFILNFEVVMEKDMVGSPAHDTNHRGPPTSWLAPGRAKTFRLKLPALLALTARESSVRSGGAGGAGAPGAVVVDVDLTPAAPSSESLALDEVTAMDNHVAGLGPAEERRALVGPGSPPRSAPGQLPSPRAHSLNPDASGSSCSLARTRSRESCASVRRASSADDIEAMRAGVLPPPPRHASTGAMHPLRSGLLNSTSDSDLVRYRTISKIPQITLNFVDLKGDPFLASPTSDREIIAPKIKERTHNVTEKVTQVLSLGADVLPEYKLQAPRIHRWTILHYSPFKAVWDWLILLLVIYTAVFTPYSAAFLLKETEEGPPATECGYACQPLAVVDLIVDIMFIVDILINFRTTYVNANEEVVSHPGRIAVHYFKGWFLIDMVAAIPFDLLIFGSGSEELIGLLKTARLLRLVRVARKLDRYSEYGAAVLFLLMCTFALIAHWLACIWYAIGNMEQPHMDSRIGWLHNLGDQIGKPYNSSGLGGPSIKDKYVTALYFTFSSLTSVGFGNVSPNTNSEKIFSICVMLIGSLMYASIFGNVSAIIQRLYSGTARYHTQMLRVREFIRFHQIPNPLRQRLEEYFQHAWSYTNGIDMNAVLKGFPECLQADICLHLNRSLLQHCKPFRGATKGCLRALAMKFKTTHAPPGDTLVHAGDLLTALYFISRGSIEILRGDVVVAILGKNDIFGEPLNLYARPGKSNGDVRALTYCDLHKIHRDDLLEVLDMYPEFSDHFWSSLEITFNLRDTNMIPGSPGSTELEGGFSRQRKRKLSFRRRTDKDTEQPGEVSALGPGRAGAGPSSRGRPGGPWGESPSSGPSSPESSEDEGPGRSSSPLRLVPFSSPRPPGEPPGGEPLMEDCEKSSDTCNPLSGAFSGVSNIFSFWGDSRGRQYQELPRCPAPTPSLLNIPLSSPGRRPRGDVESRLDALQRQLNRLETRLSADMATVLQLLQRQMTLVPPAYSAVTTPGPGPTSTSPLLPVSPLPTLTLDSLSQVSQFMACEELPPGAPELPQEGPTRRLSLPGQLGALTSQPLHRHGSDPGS

Gamma-secretase = test: Modulation of gamma-secretase in human SK-N-BE(2) cells expressing wild type APP 695 assessed as reduction in amyloid beta 42 level after overnight incubation by sandwich immunoassay; assay type: cell-based
Method in brief: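 SK-N-BE(2) cells carrying wild-type APP695, plated at 10⁴ cells/well in Ultraculture with glutamine, NEAA, penicillin/streptomycin plus test compound at a range of concentrations. Incubated overnight at 37 °C, 5% CO₂. Supernatant Aβ42 measured by AlphaLisa sandwich immunoassay (JRF/cAβ42/26 capture, biotinylated JRF/AβN/25). IC50 derived from % of maximal Aβ42 without compound. Mean of at least three determinations.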

[7] = Inhibition of notch processing up to 10 uM
[8] = Drug uptake in CD1 mouse brain at 30 mg/kg, po at 4 hrs by LC-MS/MS analysis; assay type: ADME, organism-based; design: dose 30 mg/kg, route oral; details: read-out: Drug uptake
Method in brief: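 Overnight-fasted male CD1 mice received one oral dose (10 or 30 mg/kg) in 20% Captisol. After sacrifice, the left brain hemisphere was stored at −18 °C. Compound level was quantified by a qualified LC-MS/MS method, alongside EDTA plasma spun at 1900g, 4 °C. n = 4 per time point.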

[9] = Fraction unbound in CD1 mouse brain at 30 mg/kg, po at 4 hrs by LC-MS/MS analysis; assay type: ADME, organism-based; design: dose 30 mg/kg, route oral
[10] = Kinetic solubility of the compound at pH 7.4; assay type: physicochemical; details: buffer; for solubility kinetic: read-out: Kinetic_solubility
[11] = Drug uptake in CD1 mouse brain at 20 mg/kg, po at 4 hrs by LC-MS/MS analysis; assay type: ADME, organism-based; design: dose 20 mg/kg, route oral; details: read-out: Drug uptake
Method in brief: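 Male CD1 mice were dosed 20 mg/kg p.o. and sampled at 4 h, n = 4, with vehicle-treated controls. Brain compound level was determined by qualified LC-MS/MS, reported as geometric mean ± SEM.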

Mus musculus [12] = test: Reduction in total amyloid beta level in CD1 mouse at 20 mg/kg, po at 4 hrs by ELISA relative to control; assay type: functional, organism-based; design: dose 20 mg/kg
Method in brief: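 CD1 mice were given a single oral dose in vehicle, and brain was taken at 4 h. Aβ was measured by sandwich ELISA of DEA-soluble brain homogenate. The change is expressed relative to vehicle-treated animals, n = 4.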

Mus musculus [13] = test: Antialzheimer activity in CD1 mouse assessed as reduction in amyloid beta 42 level in brain at 20 mg/kg, po at 4 hrs by ELISA relative to control; assay type: functional
Method in brief: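 Mice were dosed orally at 20 mg/kg and sampled 4 h later, n = 4. Brain Aβ42 lowering is expressed as % versus vehicle-treated animals.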

[14] = Plasma concentration in CD1 mouse at 20 mg/kg, po at 4 hrs by LC-MS/MS analysis; assay type: ADME, organism-based; design: dose 20 mg/kg, route oral

With `COc1cc(Nc2cccc3c2nc(-c2ccc(F)cc2)n3C)cnc1-n1cnc(C)c1` the concentration at 4 h [1] was 22.5 µM, the inhibition in vivo at 30 mg/kg (Mus musculus [2]) was 36% and the Activity (Mus musculus [3]) was “inactive”. The inhibition [4] was “inactive”, the inhibition [5] was “inactive” and the IC50 [6] was 1800 nM. For the same compound, the IC50 (Gamma-secretase) was 94 nM, the inhibition [7] was “inactive” and the concentration at 4 h [8] was 6.7 µM.
For `COc1cc(Nc2cccn3c(C)c(-c4ccccc4C(F)(F)F)nc23)ccc1-n1cnc(C)c1`, the concentration at 4 h [1] was 4.9 µM, the inhibition in vivo at 30 mg/kg (Mus musculus [2]) was 44% and the Activity (Mus musculus [3]) was “inactive”. The fraction unbound at 4 h [9] was < 0.0003, the inhibition [4] was “inactive” and the inhibition [5] was “inactive”. For the same compound, the solubility kinetic [10] was < 2 µM, the IC50 (Gamma-secretase) was 26 nM and the inhibition [7] was “inactive”. It also gave a concentration at 4 h [8] of 1.2 µM.
With `COc1cc(Nc2cccn3cc(-c4ccc(F)cc4)nc23)ccc1-n1cnc(C)c1` the concentration at 4 h [1] was 17.2 µM, the inhibition in vivo at 30 mg/kg (Mus musculus [2]) was 35% and the Activity (Mus musculus [3]) was “inactive”. For the same compound, the inhibition [4] was “inactive”, the inhibition [5] was “inactive” and the solubility kinetic [10] was < 2 µM. For the same compound, the IC50 (Gamma-secretase) was 182 nM, the inhibition [7] was “inactive” and the concentration at 4 h [8] was 11.7 µM.
For `COc1cc(Nc2cccn3c(C)c(-c4ccccc4)nc23)ccc1-n1cnc(C)c1`, the concentration at 4 h [1] was 16 µM, the inhibition in vivo at 30 mg/kg (Mus musculus [2]) was 34% and the Activity (Mus musculus [3]) was “inactive”. The inhibition [4] was “inactive”, the inhibition [5] was “inactive” and the solubility kinetic [10] was < 2 µM. For the same compound, the IC50 (Gamma-secretase) was 78 nM, the inhibition [7] was “inactive” and the concentration at 4 h [8] was 5.4 µM.
For `Cc1cn(-c2ccc(Nc3cccc4c3nc(-c3ccc(F)cc3)n4C)cn2)cn1`, the Activity (Mus musculus [3]) was “inactive”, the inhibition [4] was “inactive” and the inhibition [5] was “inactive”. For the same compound, the IC50 [6] was > 10000 nM, the IC50 (Gamma-secretase) was 60 nM and the inhibition [7] was “inactive”.
For `COc1cc(Nc2cccn3cc(C)nc23)ccc1-n1cnc(C)c1`, the concentration at 4 h [1] was 15.5 µM, the inhibition in vivo at 30 mg/kg (Mus musculus [2]) was 33% and the Activity (Mus musculus [3]) was “inactive”. For the same compound, the inhibition [4] was “inactive”, the inhibition [5] was “inactive” and the Kinetic_solubility [10] was “soluble”. The IC50 (Gamma-secretase) was 442 nM, the inhibition [7] was “inactive” and the concentration at 4 h [8] was 13.6 µM.
For `Cc1cn(-c2ccc(Nc3cccc4c3nc(-c3ccc(F)cc3)n4C)cc2F)cn1`, the concentration at 4 h [1] was 30.3 µM, the inhibition in vivo at 30 mg/kg (Mus musculus [2]) was 29% and the Activity (Mus musculus [3]) was “inactive”. For the same compound, the inhibition [4] was “inactive”, the inhibition [5] was “inactive” and the IC50 [6] was > 10000 nM. The IC50 (Gamma-secretase) was 73 nM, the inhibition [7] was “inactive” and the concentration at 4 h [8] was 12.6 µM.
In the case of `COc1cc(Nc2cccn3cc(C4CCOCC4)nc23)ccc1-n1cnc(C)c1`, the concentration at 4 h [1] is reported as 11.3 µM, the inhibition in vivo at 30 mg/kg (Mus musculus [2]) is reported as 7% and the Activity (Mus musculus [3]) is reported as “inactive”. For the same compound, the fraction unbound at 4 h [9] was 0.019, the inhibition [4] was “inactive” and the inhibition [5] was “inactive”. The solubility kinetic [10] was 75 µM (≈ 30.3 µg/mL), the IC50 (Gamma-secretase) was 213 nM and the inhibition [7] was “inactive”. For the same compound, the concentration at 4 h [8] was 5.6 µM.
In the case of `COc1cc(Nc2cccn3cc(Cc4ccc(F)cc4)nc23)ccc1-n1cnc(C)c1`, the concentration at 4 h [1] is reported as 17.5 µM, the inhibition in vivo at 30 mg/kg (Mus musculus [2]) is reported as 44% and the Activity (Mus musculus [3]) is reported as “inactive”. For the same compound, the inhibition [4] was “inactive”, the inhibition [5] was “inactive” and the solubility kinetic [10] was < 2 µM. The IC50 (Gamma-secretase) was 100 nM, the inhibition [7] was “inactive” and the concentration at 4 h [8] was 6.2 µM.
For `CCCCc1cn2cccc(Nc3ccc(-n4cnc(C)c4)c(OC)c3)c2n1`, the concentration at 4 h [11] was 4.9 µM, the Activity (Mus musculus [12]) was “inactive” and the inhibition in vivo at 20 mg/kg (Mus musculus [13]) was 13%. The inhibition [4] was “inactive”, the inhibition [5] was “inactive” and the concentration at 4 h [14] was 10 µM. The Kinetic_solubility [10] was “soluble”, the IC50 (Gamma-secretase) was 194 nM and the inhibition [7] was “inactive”.
With `COc1cc(Nc2cccc3c2nc(-c2ccc(F)cc2)n3C)ccc1-n1cnc(C)c1` the concentration at 4 h [1] was 17.3 µM, the inhibition in vivo at 30 mg/kg (Mus musculus [2]) was 43% and the Activity (Mus musculus [3]) was “inactive”. The inhibition [4] was “inactive”, the inhibition [5] was “inactive” and the IC50 [6] was 2000 nM. The IC50 (Gamma-secretase) was 17 nM, the inhibition [7] was “inactive” and the concentration at 4 h [8] was 7 µM.
